Experiments:
[1] = test system: PC-3; experiment: Growth inhibition of human PC3 cells at 30 uM after 48 hrs by sulpharhodamine B assay; type: functional; conditions: PC-3, 48 h, read-out: GI
Procedure, shortened: (§1)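 Cells grown in RPMI-1640/MEM with 10% FCS, penicillin/streptomycin, 37 °C, 5% CO2. Seeded in 96-well plates, allowed to adhere overnight, then exposed 48 h to analogs in DMSO (vehicle <0.2% in controls). TCA-fixed, stained with 0.4% SRB in 1% acetic acid, dye solubilized in 10 mM Tris base, OD 570 nm (ref 620 nm). Mean ± SD of three experiments run in triplicate.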

[2] = test system: PC-3; experiment: Growth inhibition of human PC3 cells at 50 uM after 48 hrs by sulpharhodamine B assay; type: functional; conditions: PC-3, 48 h, read-out: GI; procedure, shortened: as §1
[3] = test system: HeLa; experiment: Growth inhibition of human HeLa cells at 50 uM after 48 hrs by sulpharhodamine B assay; type: functional; conditions: read-out: GI
Procedure, shortened: (§2)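 This is the SRB protein-stain assay on adherent cells in RPMI-1640/MEM with 10% FCS. Each compound in DMSO (vehicle <0.2%) was applied at a single fixed concentration for 48 h. Cells were fixed with TCA and stained with SRB, and the dye was solubilised in Tris and read at 570/620 nm. Percent growth inhibition is relative to vehicle-treated controls, reported as mean ± SD of three experiments run in triplicate.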

[4] = test system: HEp-2; experiment: Growth inhibition of human Hep2 cells at 30 uM after 48 hrs by sulpharhodamine B assay; type: functional; conditions: HEp-2, 48 h, read-out: GI; procedure, shortened: as §2
[5] = test system: MCF7; experiment: Growth inhibition of human MCF7 cells at 30 uM after 48 hrs by sulpharhodamine B assay; type: functional; conditions: MCF7, 48 h, read-out: GI; procedure, shortened: as §2
[6] = test system: IMR-32; experiment: Growth inhibition of human IMR32 cells at 30 uM after 48 hrs by sulpharhodamine B assay; type: functional; conditions: IMR-32, 48 h, read-out: GI; procedure, shortened: as §2
[7] = test system: A549; experiment: Growth inhibition of human A549 cells at 50 uM after 48 hrs by sulpharhodamine B assay; type: functional; conditions: A549, 48 h, read-out: GI; procedure, shortened: as §2
[8] = test system: THP-1; experiment: Growth inhibition of human THP1 cells at 30 uM after 48 hrs by sulpharhodamine B assay; type: functional; conditions: THP-1, 48 h, read-out: GI; procedure, shortened: as §1
[9] = test system: A549; experiment: Growth inhibition of human A549 cells at 30 uM after 48 hrs by sulpharhodamine B assay; type: functional; conditions: A549, 48 h, read-out: GI; procedure, shortened: as §2
[10] = test system: OVCAR-5; experiment: Growth inhibition of human OVCAR5 cells at 50 uM after 48 hrs by sulpharhodamine B assay; type: functional; conditions: OVCAR-5, 48 h, read-out: GI; procedure, shortened: as §2
[11] = test system: HeLa; experiment: Growth inhibition of human HeLa cells at 30 uM after 48 hrs by sulpharhodamine B assay; type: functional; conditions: read-out: GI; procedure, shortened: as §2
[12] = test system: HEp-2; experiment: Growth inhibition of human Hep2 cells at 50 uM after 48 hrs by sulpharhodamine B assay; type: functional; conditions: HEp-2, 48 h, read-out: GI; procedure, shortened: as §2
[13] = test system: MCF7; experiment: Growth inhibition of human MCF7 cells at 50 uM after 48 hrs by sulpharhodamine B assay; type: functional; conditions: MCF7, 48 h, read-out: GI; procedure, shortened: as §2
[14] = test system: THP-1; experiment: Growth inhibition of human THP1 cells at 50 uM after 48 hrs by sulpharhodamine B assay; type: functional; conditions: THP-1, 48 h, read-out: GI; procedure, shortened: as §1
[15] = test system: IMR-32; experiment: Growth inhibition of human IMR32 cells at 50 uM after 48 hrs by sulpharhodamine B assay; type: functional; conditions: IMR-32, 48 h, read-out: GI; procedure, shortened: as §2
[16] = test system: OVCAR-5; experiment: Growth inhibition of human OVCAR5 cells at 30 uM after 48 hrs by sulpharhodamine B assay; type: functional; conditions: OVCAR-5, 48 h, read-out: GI; procedure, shortened: as §2
[17] = test system: T47D; experiment: Cytotoxicity against human T47D cells; type: functional, cell-based
[18] = test system: PC-3; experiment: Growth inhibition of human PC3 cells at 1 uM after 48 hrs by sulpharhodamine B assay; type: functional; conditions: PC-3, 48 h, read-out: GI; procedure, shortened: as §2
[19] = test system: HEp-2; experiment: Growth inhibition of human Hep2 cells at 1 uM after 48 hrs by sulpharhodamine B assay; type: functional; conditions: HEp-2, 48 h, read-out: GI; procedure, shortened: as §2
[20] = test system: MCF7; experiment: Growth inhibition of human MCF7 cells at 1 uM after 48 hrs by sulpharhodamine B assay; type: functional; conditions: MCF7, 48 h, read-out: GI; procedure, shortened: as §2
[21] = test system: A549; experiment: Growth inhibition of human A549 cells at 1 uM after 48 hrs by sulpharhodamine B assay; type: functional; conditions: A549, 48 h, read-out: GI; procedure, shortened: as §2

C=C[C@@](C)(/C=C/c1ccc(O)cc1)CCC=C(C)C [BAKUCHIOL]
inhibition of growth at 30 µM [1]: 21% | inhibition of growth at 50 µM [2]: 58% | inhibition of growth at 50 µM [3]: 55% | inhibition of growth at 30 µM [4]: 20% | inhibition of growth at 30 µM [5]: 33% | inhibition of growth at 30 µM [6]: 31% | inhibition of growth at 50 µM [7]: 63% | inhibition of growth at 30 µM [8]: 44% | inhibition of growth at 30 µM [9]: 30% | inhibition of growth at 50 µM [10]: 66% | inhibition of growth at 30 µM [11]: 20% | inhibition of growth at 50 µM [12]: 53% | inhibition of growth at 50 µM [13]: 63% | inhibition of growth at 50 µM [14]: 74% | inhibition of growth at 50 µM [15]: 58% | inhibition of growth at 30 µM [16]: 25% | IC50 [17]: 28.9 µM

CO[C@@]12[C@H](COC(N)=O)C3=C(C(=O)C(C)=C(N)C3=O)N1C[C@@H]1N[C@@H]12 [MITOMYCIN]
inhibition of growth at 1 µM [18]: 70% | inhibition of growth at 1 µM [19]: 78%

COc1cccc2c1C(=O)c1c(O)c3c(c(O)c1C2=O)C[C@@](O)(C(=O)CO)C[C@@H]3O[C@H]1C[C@H](N)[C@H](O)[C@H](C)O1 [DOXORUBICIN]
inhibition of growth at 1 µM [20]: 85% | inhibition of growth at 1 µM [21]: 76%

Source: ChEMBL document CHEMBL1944511, “Bakuchiol derivatives as novel and potent cytotoxic agents: a report” (Eur J Med Chem, 2012)
